# Assay results: ChEMBL document CHEMBL5244249, “Discovery of tofacitinib derivatives as orally active antitumor agents based on the scaffold hybridization strategy” (Eur J Med Chem, 2020)
# The source made the active and inactive calls. The calls are words filed in the database; no cut-off is given here.
# Columns and labels:
# [1] = Activation of MAPK pathway in human MGC-803 cells assessed as change in p38 total expression at 5 to 10 uM incubated for 24 hrs by Western blot analysis; assay type: cell-based; conditions: dose 5-10 µM
# MGC-803 [2] = assay: Induction of apoptosis in human MGC-803 cells assessed as viable cells at 7.5 uM incubated for 24 hrs by Annexin V-FITC/PI staining based flow cytometric analysis (reference value: 90.3 %); assay type: functional; conditions: read-out: Activity
# MGC-803 [3] = assay: Induction of apoptosis in human MGC-803 cells assessed as viable cells at 5 uM incubated for 24 hrs by Annexin V-FITC/PI staining based flow cytometric analysis (reference value: 90.3 %); assay type: functional; conditions: read-out: Activity
# MGC-803 [4] = assay: Induction of apoptosis in human MGC-803 cells assessed as early apoptotic cells at 10 uM incubated for 48 hrs by Annexin V-FITC/PI staining based flow cytometric analysis (reference value: 2.5 %); assay type: functional
# MGC-803 [5] = assay: Induction of mitochondrial dysfunction in human MGC-803 cells assessed as increase in green fluorescence intensity at 10 uM incubated for 24 hrs by JC-1 staining based fluorescence microscopic analysis (reference value: 9.9%); assay type: functional
# MGC-803 [6] = assay: Cell cycle arrest in human MGC-803 cells assessed as S phase cells at 5 uM incubated for 24 hrs by RNase/PI staining based flow cytometric analysis (reference value: 27.1%); assay type: functional
# [7] = Toxicity in SCID mouse xenografted with human MGC-803 cells assessed as effect on lung at 12.5 to 25 mg/kg, IG administered for 21 days by H&E staining based histopathological analysis; assay type: organism-based; conditions: in vivo, po, 504 h, dose 12.5-25 mg/kg, time 21 day
# In short: (§1)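 SCID mice bearing subcutaneous MGC-803 xenografts (right side) dosed with 12.5 or 25 mg/kg over 21 days, 0.5% CMC-Na vehicle as control; body weight and tumor size monitored periodically; major organs examined histopathologically at end; means ± SD.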
# MGC-803 [8] = assay: Cell cycle arrest in human MGC-803 cells assessed as G0/G1 phase cells at 5 uM incubated for 24 hrs by RNase/PI staining based flow cytometric analysis (reference value: 54.99%); assay type: functional
# MGC-803 [9] = assay: Induction of mitochondrial dysfunction in human MGC-803 cells assessed as increase in green fluorescence intensity at 7.5 uM incubated for 24 hrs by JC-1 staining based fluorescence microscopic analysis (reference value: 9.9%); assay type: functional
# MGC-803 [10] = assay: Induction of apoptosis in human MGC-803 cells assessed as late apoptotic cells at 7.5 uM incubated for 24 hrs by Annexin V-FITC/PI staining based flow cytometric analysis (reference value: 3.8 %); assay type: functional
# MGC-803 [11] = assay: Induction of apoptosis in human MGC-803 cells assessed as early apoptotic cells at 5 uM incubated for 24 hrs by Annexin V-FITC/PI staining based flow cytometric analysis (reference value: 3.9 %); assay type: functional
# MGC-803 [12] = assay: Induction of apoptosis in human MGC-803 cells assessed as late apoptotic cells at 5 uM incubated for 48 hrs by Annexin V-FITC/PI staining based flow cytometric analysis (reference value: 0.5 %); assay type: functional
# MGC-803 [13] = assay: Cell cycle arrest in human MGC-803 cells assessed as G0/G1 phase cells at 10 uM incubated for 24 hrs by RNase/PI staining based flow cytometric analysis (reference value: 54.99%); assay type: functional
# MGC-803 [14] = assay: Induction of apoptosis in human MGC-803 cells assessed as activation of cytochrome C release from mitochondria to cytoplasm incubated for 24 hrs by Western blot analysis; assay type: functional, cell-based; conditions: dose 5-10 µM
# In short: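 After 24 h exposure of MGC-803 cells, Bcl-2, Mcl-1, Bax and cytochrome c release assessed by Western blot with band quantitation; mean ± SD from three independent experiments.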
# [15] = Activation of MAPK pathway in human MGC-803 cells assessed as change in phosphorylated Erk5 expression at 5 to 10 uM incubated for 24 hrs by Western blot analysis; assay type: cell-based; conditions: dose 5-10 µM
# MGC-803 [16] = assay: Inhibition of colony formation in human MGC-803 cells at 3 uM incubated for 9 days by crystal violet staining based analysis relative to control; assay type: functional; conditions: MGC-803, 216 h, time 9 day
# In short: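 Clonogenic assay: MGC-803 cells grown 9 days with 0, 1, 2 or 3 μM; colonies counted and inhibition rate calculated against untreated control; mean ± SD of three independent experiments.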
# MGC-803 [17] = assay: Induction of apoptosis in human MGC-803 cells assessed as total apoptotic cells at 10 uM incubated for 48 hrs by Annexin V-FITC/PI staining based flow cytometric analysis relative to control; assay type: functional
# MGC-803 [18] = assay: Induction of mitochondrial dysfunction in human MGC-803 cells assessed as upregulation of cleaved caspase-3 expression at 5 to 10 uM incubated for 24 hrs by Western blot analysis; assay type: functional, cell-based; conditions: dose 5-10 µM
# In short: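 Western blot of caspase 9, 3, 7, PARP and γH2A.X in MGC-803 lysates after 24 h exposure to 5, 7.5 or 10 μM; band quantitation; mean ± SD from three independent experiments.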
# [19] = Cytotoxicity against human GES1 cells assessed as inhibition of cell growth incubated for 72 hrs by MTT assay; assay type: toxicity, cell-based
# [20] = Toxicity in SCID mouse xenografted with human MGC-803 cells assessed as effect on liver at 12.5 to 25 mg/kg, IG administered for 21 days by H&E staining based histopathological analysis; assay type: organism-based; conditions: in vivo, po, 504 h, dose 12.5-25 mg/kg, time 21 day; in short: as §1
# [21] = Toxicity in SCID mouse xenografted with human MGC-803 cells assessed as effect on body weight at 12.5 to 25 mg/kg, IG administered for 21 days; assay type: organism-based; conditions: in vivo, po, 504 h, dose 12.5-25 mg/kg, time 21 day; in short: as §1
# [22] = Activation of MAPK pathway in human MGC-803 cells assessed as change in phosphorylated Erk1/2 expression at 5 to 10 uM incubated for 24 hrs by Western blot analysis; assay type: cell-based; conditions: dose 5-10 µM
# MGC-803 [23] = assay: Induction of apoptosis in human MGC-803 cells assessed as viable cells at 7.5 uM incubated for 48 hrs by Annexin V-FITC/PI staining based flow cytometric analysis (reference value: 96.7 %); assay type: functional; conditions: read-out: Activity
# MGC-803 [24] = assay: Induction of apoptosis in human MGC-803 cells assessed as necrotic cells at 5 uM incubated for 48 hrs by Annexin V-FITC/PI staining based flow cytometric analysis (reference value: 0.3 %); assay type: functional
# MGC-803 [25] = assay: Induction of apoptosis in human MGC-803 cells assessed as late apoptotic cells at 7.5 uM incubated for 48 hrs by Annexin V-FITC/PI staining based flow cytometric analysis (reference value: 0.5 %); assay type: functional
# BGC-823 = assay: Antiproliferative activity against human BGC-823 cells assessed as inhibition of cell growth incubated for 72 hrs by MTT assay; assay type: functional, cell-based; conditions: BGC-823, 72 h
# In short: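 Antiproliferative screen in gastric cancer lines MGC-803, HGC-27 and BGC-823 by MTT assay; IC50 reported as mean ± SD.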
# MGC-803 [26] = assay: Induction of apoptosis in human MGC-803 cells assessed as necrotic cells at 5 uM incubated for 24 hrs by Annexin V-FITC/PI staining based flow cytometric analysis (reference value: 2.0 %); assay type: functional
# [27] = Activation of MAPK pathway in human MGC-803 cells assessed as change in Erk5 total expression at 5 to 10 uM incubated for 24 hrs by Western blot analysis; assay type: cell-based; conditions: dose 5-10 µM
# MGC-803 [28] = assay: Cell cycle arrest in human MGC-803 cells assessed as S phase cells at 10 uM incubated for 24 hrs by RNase/PI staining based flow cytometric analysis (reference value: 27.1%); assay type: functional
smiles,measurement,setting,value
Cc1cc(N2CC[C@@H](C)[C@@H](N(C)c3ncnc4[nH]ccc34)C2)n2nc(SCc3ccc(C(F)(F)F)cc3)nc2n1,Activity,[1],inactive
same,viability at 7.5 µM,MGC-803 [2],69.2%
same,viability at 5 µM,MGC-803 [3],81.7%
same,Activity,MGC-803 [4],4.9%
same,Activity,MGC-803 [5],49.1%
same,Activity,MGC-803 [6],30.04%
same,Activity,[7],Non-Toxic
same,Activity,MGC-803 [8],56.93%
same,Activity,MGC-803 [9],39.1%
same,Activity,MGC-803 [10],15.8%
same,Activity,MGC-803 [11],5.5%
same,Activity,MGC-803 [12],17.2%
same,Activity,MGC-803 [13],56.74%
same,Activity,MGC-803 [14],Dose-Dependent Effect
same,Activity,[15],inactive
same,inhibition at 3 µM,MGC-803 [16],73%
same,Activity,MGC-803 [17],82.1%
same,Activity,MGC-803 [18],Active
same,IC50 at 72 h,[19],17.3 µM
same,Activity,[20],Non-Toxic
same,Activity,[21],Non-Toxic
same,Activity,[22],inactive
same,viability at 7.5 µM,MGC-803 [23],22.1%
same,Activity,MGC-803 [24],0.9%
same,Activity,MGC-803 [25],67.5%
same,IC50,BGC-823,23.3 µM
same,Activity,MGC-803 [26],4%
same,Activity,[27],inactive
same,Activity,MGC-803 [28],28.14%
